Activity calls are given as the source filed them. The rule behind the calls is not given here.
What was measured:
MCF7 [1] = assay: Cytotoxicity against human MCF7 cells; assay type: functional, cell-based
Method in brief: (§1)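 MTT read-out. Cells grown at 37 °C in DMEM with 10 mM glucose, 10% fetal calf serum, penicillin/streptomycin and 2 mmol/L glutamine. Seeded at 10^5 cells per well and left 24 h to attach, then compound added over a range of concentrations and cells grown 24 or 48 h. MTT at 1 mg/mL for 2 h at 37 °C in the dark, formazan dissolved in DMSO, OD read at 550 nm. Values are % of vehicle control (0.5% DMSO); IC50 by linear and polynomial regression; triplicate.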

[2] = Antitumor activity against human MDA231 cells after 24 to 48 hrs by MTT assay; assay type: functional, cell-based; details: MDA-MB-231; method in brief: as §1
SW-620 = assay: Antitumor activity against human SW620 cells after 24 to 48 hrs by MTT assay; assay type: functional, cell-based; method in brief: as §1
U-937 = assay: Antitumor activity against human U937 cells after 24 to 48 hrs by MTT assay; assay type: functional, cell-based; method in brief: as §1
MDA-MB-435 = assay: Antitumor activity against human MDA-MB-435 cells after 24 to 48 hrs by MTT assay; assay type: functional, cell-based
Method in brief: as §1, with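 “nm.” for “nm. Values are % of vehicle control (0.5% DMSO); IC50 by linear and polynomial regression; triplicate.”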

SK-MEL-28 = assay: Antitumor activity against human SK-MEL-28 cells after 24 to 48 hrs by MTT assay; assay type: functional, cell-based; method in brief: as §1
[3] = Antitumor activity against human IGROV cells after 24 to 48 hrs by MTT assay; assay type: functional, cell-based
Method in brief: as §1, with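 “nm.” for “nm. Values are % of vehicle control (0.5% DMSO); IC50 by linear and polynomial regression; triplicate.”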

SF-295 = assay: Antitumor activity against human SF295 cells after 24 to 48 hrs by MTT assay; assay type: functional, cell-based; method in brief: as §1
SNB-19 = assay: Antitumor activity against human SNB19 cells after 24 to 48 hrs by MTT assay; assay type: functional, cell-based; method in brief: as §1
COLO 205 = assay: Antitumor activity against human COLO205 cells after 24 to 48 hrs by MTT assay; assay type: functional, cell-based; method in brief: as §1
HT-29 = assay: Antitumor activity against human HT-29 cells after 24 to 48 hrs by MTT assay; assay type: functional, cell-based; method in brief: as §1
Caco-2 [4] = assay: Antitumor activity against human undifferentiated Caco2 cells after 24 to 48 hrs by MTT assay; assay type: functional, cell-based; method in brief: as §1
Caco-2 [5] = assay: Antitumor activity against human differentiated Caco2 cells after 24 to 48 hrs by MTT assay; assay type: cell-based; method in brief: as §1
Caco-2 [6] = assay: Selectivity index, ratio IC50 for undifferentiated human Caco2 cells to IC50 for differentiated human Caco2 cells; assay type: functional
Method in brief: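 Ratio of MTT IC50 in undifferentiated to differentiated Caco-2 cells. MTT conditions: 24 or 48 h exposure, formazan dissolved in DMSO, read at 550 nm, IC50 by regression, triplicate.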

MCF7 [7] = assay: Drug uptake in human MCF7 cells assessed as nuclear localization at 50 nM after 30 mins by confocal microscopic analysis; assay type: ADME, cell-based; details: mcf7, 0.5 h, 0.05 µM
Method in brief: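 Imaging in MCF-7 cells by confocal microscopy with 50 nM labeled compound. Cells fixed in paraformaldehyde for 30 min at 4 °C, permeabilized with Triton X-100 for 30 min at 4 °C, and nuclei stained with Hoechst 33342. Images taken with a 63× oil objective.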

Homo sapiens [8] = species: Homo sapiens; assay: Inhibition of human topoisomerase 2-mediated relaxation of supercoiled pBR322 DNA relaxation after 6 mins by agarose gel electrophoresis
Nucleic Acid [9] = assay: Binding affinity to poly(dG-dC).poly(dG-dC) DNA assessed as compound/DNA complex formation at 1 mM by STD NMR spectrophotometric analysis; assay type: nucleic-acid assay
Method in brief: (§2)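 Ligand at 1.0 mM with poly(dG-dC)·poly(dG-dC) at 50 μM (as phosphate groups), a 20:1 ligand excess, in H2O/D2O 9:1 with 100 mM phosphate-buffered saline, pH 7.1. Water suppressed by DPFGSE. STD effects taken relative to a reference spectrum with off-resonance saturation at δ −16 ppm, 2 s saturation, typically 512 scans. WaterLOGSY spectra recorded with and without DNA.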

Nucleic Acid [10] = assay: Binding affinity to poly(dG-dC).poly(dG-dC) DNA assessed as compound/DNA complex formation at 1 mM by WaterLOGSY NMR spectrophotometric analysis; assay type: nucleic-acid assay; method in brief: as §2
Nucleic Acid [11] = assay: Binding affinity to DNA assessed as binding mode index by measuring aliphatic signals by DF-STD spectrophotometric analysis; assay type: nucleic-acid assay
Method in brief: (§3)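 DF-STD NMR on poly(dG-dC)·poly(dG-dC) in H2O/D2O 9:1 with 100 mM phosphate-buffered saline, pH 7.1. Ligand 1.0 mM; DNA 50 μM as phosphate (20:1 ligand excess). Saturation is centred on the aromatic or low-field aliphatic region for 2 s, with a reference off-resonance at δ −16 ppm and 512 scans. The binding mode index is the relative response of ligand protons to base versus sugar/backbone saturation.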

Nucleic Acid [12] = assay: Binding affinity to DNA assessed as binding mode index by measuring aromatic signals by DF-STD spectrophotometric analysis; assay type: nucleic-acid assay; method in brief: as §3
Caco-2 [13] = assay: Cell cycle arrest in human Caco2 cells assessed as accumulation at G1 phase at 1 uM after 48 hrs by propidium iodide staining based flow cytometric analysis (reference value: 42%); assay type: functional
Caco-2 [14] = assay: Cell cycle arrest in human Caco2 cells assessed as accumulation at G2/M phase at 1 uM after 48 hrs by propidium iodide staining based flow cytometric analysis (reference value: 21%); assay type: functional
Caco-2 [15] = assay: Cell cycle arrest in human Caco2 cells assessed as accumulation at S phase at 1 uM after 48 hrs by propidium iodide staining based flow cytometric analysis (reference value: 36%); assay type: functional
Caco-2 [16] = assay: Induction of cyclin A expression in human Caco2 cells at 1 uM after 48 hrs by Western blot analysis; assay type: functional
Method in brief: (§4)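 Caco-2 cells treated for 48 h (1 or 5 μM for Hsp27; 1 μM for cyclin A). Lysed in ice-cold 50 mM Tris, 150 mM NaCl, 10 mM EDTA, 1% Triton with protease inhibitors. Equal protein run on 8–12% SDS-PAGE and transferred to nitrocellulose. Primary antibody overnight in TBS/Tween/1% milk, then HRP secondary; bands detected by ECL.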

Caco-2 [17] = assay: […] of cell differentiation in human Caco2 cells assessed as increase in ALP activity at 10 uM after 48 hrs; assay type: functional; set-up: scale not given: the % may be the effect or the level left
Method in brief: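 Caco-2 cells cultured 48 h with 0, 1, 5 or 10 μM compound. Attached and floating cells washed and lysed in 0.25% sodium deoxycholate. ALP activity measured with a diagnostic ALP reagent and protein by Bradford microassay. Activity expressed as units per mg protein, as a differentiation marker.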

Caco-2 [18] = assay: Increase in Hsp27 protein expression in human Caco2 cells at 1 uM after 48 hrs by Western blot analysis; assay type: functional, cell-based; method in brief: as §4
Caco-2 [19] = assay: Increase in Hsp27 protein expression in human Caco2 cells at 5 uM after 48 hrs by Western blot analysis; assay type: functional, cell-based; method in brief: as §4
[20] = Cardiotoxicity in rat H9c2 cells assessed as cell viability at 1 uM up to 120 hrs by MTT assay; assay type: toxicity, cell-based; details: read-out: Activity
Method in brief: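 Rat H9C2 cardiomyoblasts, passages 4–10, grown at 37 °C in DMEM with FBS, glutamine and penicillin/streptomycin. Plated at 2000 cells/well in quadruplicate and given compound at 1 μM for the indicated times. MTT reagent added for 2 h in the incubator, then absorbance read at 570 nm. Data are mean ± SD.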

Homo sapiens [21] = species: Homo sapiens; assay: Inhibition of human topoisomerase 2-mediated relaxation of supercoiled pBR322 DNA relaxation at 5 uM after 6 mins by agarose gel electrophoresis
Method in brief: (§5)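 Compound at 5 or 10 μM. Run 6 min at 37 °C and stopped with EDTA/SDS/glycerol dye. Products run on 1% agarose in 0.5× TBE at 4 V/cm for 1 h, stained with ethidium bromide, bands quantified.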

Homo sapiens [22] = species: Homo sapiens; assay: Inhibition of human topoisomerase 2-mediated relaxation of supercoiled pBR322 DNA relaxation at 10 uM after 6 mins by agarose gel electrophoresis; method in brief: as §5

SMILES: CCN(CC)CCC(=O)Nc1csc2c1C(=O)c1ccccc1C2=O.Cl
- IC50 (MCF7 [1]): 0.5 µM
- IC50 [2]: 2.5 µM
- IC50 (SW-620): 1.5 µM
- IC50 (U-937): 1.1 µM
- IC50 (MDA-MB-435): 0.5 µM
- IC50 (SK-MEL-28): 0.6 µM
- IC50 [3]: 2.5 µM
- IC50 (SF-295): 0.6 µM
- IC50 (SNB-19): 0.7 µM
- IC50 (COLO 205): 0.9 µM
- IC50 (HT-29): 0.8 µM
- IC50 (Caco-2 [4]): 1 µM
- IC50 (Caco-2 [5]): 4.1 µM
- Ratio IC50 (Caco-2 [6]): 0.25
- Drug uptake (MCF7 [7]): Active
- inhibition (Homo sapiens [8]): Dose-dependent effect
- Activity (Nucleic Acid [9]): Active
- Activity (Nucleic Acid [10]): Active
- Activity (Nucleic Acid [11]): 0.86
- Activity (Nucleic Acid [12]): 1.35
- Activity (Caco-2 [13]): 29%
- Activity (Caco-2 [14]): 28%
- Activity (Caco-2 [15]): 41%
- Activity (Caco-2 [16]): inactive
- Activity (Caco-2 [17]): >180%
- Activity (Caco-2 [18]): Active
- Activity (Caco-2 [19]): inactive
- viability at 120 h, 1 µM [20]: 74%

SMILES: N[C@@H](Cc1ccccc1)C(=O)Nc1csc2c1C(=O)c1ccccc1C2=O.O=C(O)C(F)(F)F
- IC50 [2]: > 40 µM
- IC50 (SW-620): 30.5 µM
- IC50 (U-937): > 40 µM
- inhibition (Homo sapiens [21]): inactive
- inhibition (Homo sapiens [22]): inactive
- Activity (Nucleic Acid [9]): inactive
- Activity (Nucleic Acid [10]): inactive
- Activity (Caco-2 [13]): 37%
- Activity (Caco-2 [14]): 18%
- Activity (Caco-2 [15]): 44%
- Activity (Caco-2 [16]): inactive

SMILES: O=C(CO)Nc1csc2c1C(=O)c1ccccc1C2=O
- IC50 [2]: 10.1 µM
- IC50 (SW-620): 18.5 µM
- IC50 (U-937): 15.1 µM

SMILES: O=C1c2ccccc2C(=O)c2c(NC(=O)[C@@H]3CCCN3)csc21
- IC50 [2]: 6.7 µM
- IC50 (SW-620): 5.4 µM
- IC50 (U-937): 0.9 µM

SMILES: O=C(CCS)Nc1csc2c1C(=O)c1ccccc1C2=O
- IC50 [2]: 15.2 µM
- IC50 (SW-620): 20.7 µM
- IC50 (U-937): 23.9 µM

SMILES: O=C(CS)Nc1csc2c1C(=O)c1ccccc1C2=O
- IC50 [2]: 13.6 µM
- IC50 (SW-620): 20.9 µM
- IC50 (U-937): 30.1 µM

SMILES: CCCNC(=O)Nc1csc2c1C(=O)c1ccccc1C2=O
- IC50 [2]: 9.5 µM
- IC50 (SW-620): 6.5 µM
- IC50 (U-937): 10.1 µM

SMILES: CN(C)CCNCC(=O)Nc1csc2c1C(=O)c1ccccc1C2=O
- IC50 [2]: 4.9 µM
- IC50 (SW-620): 2.1 µM
- IC50 (U-937): 4 µM

SMILES: O=C(CN1CCOCC1)Nc1csc2c1C(=O)c1ccccc1C2=O
- IC50 [2]: 7.1 µM
- IC50 (SW-620): 10.8 µM
- IC50 (U-937): 4.3 µM

SMILES: Nc1csc2c1C(=O)c1ccccc1C2=O
- IC50 (MCF7 [1]): 3.2 µM
- IC50 [2]: 11.3 µM
- IC50 (SW-620): 4 µM
- IC50 (U-937): 10.1 µM
